Measured values taken from ChEMBL document CHEMBL3867452, “Acylphloroglucinolated Catechin and Phenylethyl Isocoumarin Derivatives from Agrimonia pilosa” (J Nat Prod, 2016).
Values belong to the compound of their own block, whether it stands above or below them.

Columns and labels:
Mus musculus = organism: Mus musculus; assay: Cytotoxicity against mouse BV2 cells assessed as reduction in cell viability after 24 hrs by MTT assay; assay type: toxicity, cell-based; conditions: bv-2, 24 h
In short: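 BV2 microglia kept in DMEM with 10% FBS, penicillin 100 IU/mL and streptomycin, at 37.8 °C under 5% CO2. Cells were incubated 24 h in 96-well plates. Medium was then replaced with MTT 0.2 mg/mL for 3 h at 37.8 °C, and formazan was dissolved in DMSO. Absorbance read at 540 nm; viability given as percent of control.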

BV-2 = assay: Inhibition of LPS-induced NO production in mouse BV2 cells preincubated for 1 hr followed by LPS addition measured after 24 hrs by Griess assay; assay type: functional, cell-based
In short: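 BV2 cells seeded at 4 × 10^4 cells/well. Compounds were dissolved in DMSO, final DMSO under 0.1%. Pretreatment lasted 1 h, then LPS 500 ng/mL was added and cells incubated 24 h. Nitrite in the medium was measured by Griess assay. IC50 given as mean ± SD of three experiments; ω-nitro-L-arginine methyl ester served as positive control.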

IC50 (BV-2): 60.4 µM
Compound: CCC(C)C(=O)c1c(O)c(Cc2c(O)cc(O)c3c2O[C@H](c2ccc(O)c(O)c2)[C@@H](O)C3)c(O)c(C)c1OC (stereo partly specified)
Activity (Mus musculus): Non-Toxic

IC50 (BV-2): 54.6 µM
Compound: COc1c(C)c(O)c(Cc2c(O)cc(O)c3c2O[C@H](c2ccc(O)c(O)c2)[C@@H](O)C3)c(O)c1C(=O)C(C)C
Activity (Mus musculus): Non-Toxic

Further lines, the compound ahead of its results:

Compound: COc1c(C)c(O)c(Cc2c(O)cc(O)c3c2O[C@H](c2ccc(O)c(O)c2)[C@@H](O)[C@@H]3c2c(O)cc(O)c3c2O[C@H](c2ccc(O)c(O)c2)[C@H](O)C3)c(O)c1C(=O)C(C)C
Activity (Mus musculus): Non-Toxic
IC50 (BV-2): 38.1 µM

Compound: CCCC(=O)c1c(O)c(Cc2c(O)cc(O)c3c2O[C@H](c2ccc(O)c(O)c2)[C@@H](O)C3)c(O)c(C)c1OC
Activity (Mus musculus): Non-Toxic
IC50 (BV-2): 38.1 to 43.6 µM

Compound: COC(=O)[C@@H](N)CCCNC(=N)N[N+](=O)[O-] [L-NAME]
IC50 (BV-2): 24.7 µM

Compound: CCCC(=O)c1c(O)c(Cc2c(O)cc(O)c3c2O[C@H](c2ccc(O)c(O)c2)[C@@H](O)[C@@H]3c2c(O)cc(O)c3c2O[C@H](c2ccc(O)c(O)c2)[C@H](O)C3)c(O)c(C)c1OC
Activity (Mus musculus): Non-Toxic
IC50 (BV-2): 43.6 to 52.4 µM
